Series [1] has as its system Leishmania braziliensis. In words: Inhibition of DHFR in Leishmania braziliensis MHOM/CO/87/UA301 promastigote forms assessed as growth inhibition at 2 uM after 72 hrs in presence of folinic acid by neubauer chamber method.
Series [2] relates to Leishmania braziliensis. Briefly: Antileishmanial activity against Leishmania braziliensis MHOM/CO/87/UA301 promastigote forms isolated from infected Balb/c mouse by neubauer chamber method. It counts as functional. The method, boiled down: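 Promastigotes seeded at 1x10^6/mL in LIT medium at 29 °C with 0.1–10 μM compound. Growth followed daily by Neubauer chamber counting; three independent experiments per concentration. EC50 obtained by nonlinear regression of concentration–response data.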

For series [3], the system named is Leishmania braziliensis. In words: Antileishmanial activity against Leishmania braziliensis MHOM/CO/87/UA301 promastigote forms isolated from infected Balb/c mouse assessed as parasite growth inhibition at 20 uM after 96 hrs by MTT assay relative to control. Particulars: MHOM/CO/87/UA301, 96 h, read-out: GI. Format: functional. The method, boiled down: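 Promastigotes in LIT + 10% FBS at 2x10^6/mL exposed to a single 20 μM concentration for 96 h at 29 °C. MTT (1 mg/mL) added for 4 h in darkness, cells lysed with acidic isopropanol, read at 570 nm. Inhibition relative to untreated parasites; means of three independent experiments.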
(In general: Formazan colour is commonly taken as a measure of viable cells.)

Series [4] has as its system Leishmania braziliensis. In words: Antileishmanial activity against Leishmania braziliensis MHOM/CO/87/UA301 amastigote forms infected in mouse BMDM after 96 hrs by Giemsa staining based assay. It counts as functional. Particulars: MHOM/CO/87/UA301, BMDM. The method, boiled down:
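BMDM mixed 1:10 with L. braziliensis promastigotes in DMEM + 10% FBS on glass coverslips, 18 h at 37 °C, 5% CO2. Medium then replaced with medium containing compound and incubated 96 h under the same conditions. Giemsa-stained macrophages counted for % total and % infected macrophages and amastigotes per macrophage; triplicate.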

Series [5] relates to Leishmania braziliensis. In words: Inhibition of CuZn-SOD in Leishmania braziliensis MHOM/CO/87/UA301 promastigote forms assessed as reduction in superoxide level at 0.012 to 1.2 uM after 30 mins by spectrophotometric based xanthine oxidase coupled enzyme assay. In a few lines:
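Promastigotes (4 million in 500 μL) treated at 0.012, 0.12 and 1.2 μM, then pelleted. Sonicated in STE buffer pH 7.8 and centrifuged; protein measured by Bradford. SOD activity read as NBT reduction by superoxide from xanthine/xanthine oxidase (8.4 U) with EDTA, Na2CO3 and albumin. 30 min at 27 °C, CuCl2 added, A595 measured; controls without xanthine oxidase; triplicate.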

Series [6] has as its system Leishmania braziliensis. Briefly: Antileishmanial activity against Leishmania braziliensis MHOM/CO/87/UA301 amastigote forms infected in mouse BMDM assessed as induction of nitrite production after 48 hrs by Griess assay. It counts as functional. The method, boiled down:
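Macrophages infected with L. braziliensis were incubated 48 h with compound at 0.08, 0.80 and 8.0 μM. Controls: untreated infected and uninfected macrophages, three wells each. Nitrite in supernatants measured by Griess reaction against a sodium nitrite standard (detection limit 1.56 μM). Triplicate; expressed as % of untreated infected macrophages.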
A general note: The Griess reaction detects nitrite, a stable product of nitric oxide.

Series [7] concerns Leishmania braziliensis. Briefly: Potency index, ratio of miltefosine EC50 to compound EC50 for Leishmania braziliensis MHOM/CO/87/UA301 promastigote forms isolated from infected Balb/c mouse. Format: functional.
Series [8] can be described thus: Selectivity index, ratio of LC50 for mouse BMDM to EC50 for Leishmania braziliensis MHOM/CO/87/UA301 amastigote forms infected in mouse BMDM.
A short description of series [9]: Cytotoxicity against mouse BMDM assessed as reduction in cell viability after 48 hrs by MTT assay. It counts as cell-based. The settings on record: bone marrow-derived macrophages (BMDM), read-out: LC50. The method, boiled down:
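Mouse bone-marrow macrophages (BMDM) were differentiated in L-929 conditioned medium and kept at 37 °C, 5% CO2, 90% humidity. Cells at 5×10^4 cells/mL were exposed to compounds at 10 to 100 µM for 48 h. Read-out was MTT reduction as a percentage of control cells. LC50 is the mean of three independent experiments.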

The test system of series [10] is Leishmania braziliensis. In words: Ratio of EC50 for Leishmania braziliensis MHOM/CO/87/UA301 amastigote forms infected in mouse BMDM to EC50 for Leishmania braziliensis MHOM/CO/87/UA301 promastigote forms. Format: functional.
Series [11] has as its system Leishmania braziliensis. Briefly: Cytotoxicity against Leishmania braziliensis MHOM/CO/87/UA301 promastigote forms assessed as cell death at 20 uM after 30 mins by MTT assay. The settings on record: 0.5 h. In a few lines:
(§1)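 10^6 promastigotes in 500 μL per well treated with 20 μM compound at 28 °C, with untreated wells for each time point; sampled between 30 and 180 min. Cells counted, then MTT added (50 μL of 5 mg/mL in PBS) for 4 h. Stopped with acidic isopropanol, read at 570 nm. Pmdh (%) taken relative to untreated parasites as 100%; triplicate.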

The test system of series [12] is Leishmania braziliensis. In words: Inhibition of DHFR in Leishmania braziliensis MHOM/CO/87/UA301 promastigote forms assessed as growth inhibition at 0.5 uM after 72 hrs in presence of folinic acid by neubauer chamber method.
In series [13] the test system is Leishmania braziliensis. Briefly: Antileishmanial activity against Leishmania braziliensis MHOM/CO/87/UA301 promastigote forms isolated from infected Balb/c mouse assessed as induction of oxidative stress by measuring reduction in mitochondrial dehydrogenase activity at 20 uM by MTT assay. Format: functional. Particulars: TDE = time-dependent effect. The method, boiled down:
as §1

Series [14] relates to Leishmania braziliensis. Briefly: Antileishmanial activity against Leishmania braziliensis MHOM/CO/87/UA301 promastigote forms isolated from infected Balb/c mouse assessed as induction of oxidative stress by measuring reduction in mitochondrial dehydrogenase activity at 20 uM after 30 to 180 mins by MTT assay. It counts as functional. The method, boiled down:
as §1

Series [15] deals with Leishmania braziliensis. Briefly: Inhibition of DHFR in Leishmania braziliensis MHOM/CO/87/UA301 promastigote forms assessed as growth inhibition at 10 uM after 72 hrs in presence of folinic acid by neubauer chamber method.

pEC50: −log10 of the molar value. Calls of active or inactive are those of the source. No cut-off for these calls is given here. A value given as a limit tells only on which side of the number the result lay.

Regarding `CN(Cc1cnc2nc(N)nc(N)c2n1)c1ccc(C(=O)N[C@@H](CCC(=O)O)C(=O)O)cc1`, in the series on Leishmania braziliensis [1], the inhibition entry was “Active”.
As a reminder, the pEC50 is the negative decadic logarithm of the EC50, by convention in mol/L. For `Oc1ccccc1/C=N\Nc1nnc(Cl)c2ccccc12`, in the series on Leishmania braziliensis [2], the pEC50 was < 4.70. For the same compound, the inhibition of growth at 20 µM in the series on Leishmania braziliensis [3] is 33.9 to 64.2%.
On to `C/C(=N\Nc1nnc(Cl)c2ccccc12)c1ccccc1`, for which the pEC50 in the series on Leishmania braziliensis [2] is < 4.70. Further, the inhibition of growth at 20 µM with Leishmania braziliensis [3] came to 37%.
On the same counts, the results for `O=[N+]([O-])c1ccc(C=NNc2nnc(Cl)c3ccccc23)cc1` are > 4.70 and 41.9 to 58.1%.
For `Clc1nnc(NN=Cc2ccc(Br)cc2)c2ccccc12` the same measures were < 4.70 and 17.2%.
Consider `C/C(=N\Nc1nnc(Cl)c2ccccc12)c1cccc([N+](=O)[O-])c1`, for which the pEC50 with Leishmania braziliensis [2] was < 4.70. Also, in the series with Leishmania braziliensis [3], the inhibition of growth at 20 µM amounted to 9.46%.
For `Clc1nnc(N/N=C/c2ccccc2)c2ccccc12` the same measures were < 4.70 and 8.46%.
In the case of `O=[N+]([O-])c1ccc(C=NNc2nnc(Cl)c3ccccc23)o1`, the pEC50 in the series on Leishmania braziliensis [4] was 6.23; in the series on Leishmania braziliensis [2], 6.92. Moreover, the inhibition result in the series with Leishmania braziliensis [5] and in the series with Leishmania braziliensis [12] was “inactive” throughout. Further, the Activity result with Leishmania braziliensis [6] was “Dose-dependent effect”; with Leishmania braziliensis [11], “Non-Toxic”; in the series on Leishmania braziliensis [13] it was “Tde”. Besides, the entries for the “Ratio EC50” value in the series with Leishmania braziliensis [7] and in the series on Leishmania braziliensis [10] were 208 and 4.9, respectively. In addition, the “Selectivity Index” value in series [8] came to 23.7. The CC50 at 48 h in [9] is 14 µM. For the same compound, the inhibition of growth at 20 µM in the series with Leishmania braziliensis [3] lay within 13.5 to 86.5%.
`Clc1nnc(N/N=C/c2ccco2)c2ccccc12`: the pEC50 in the series on Leishmania braziliensis [2] is ≤ 4.70. In addition, in the series with Leishmania braziliensis [3], the inhibition of growth at 20 µM is 40.9 to 59.1%.
With `O=[N+]([O-])c1ccc(C=NNc2nnc(Cl)c3ccccc23)s1`, the “Ratio EC50” value in the series with Leishmania braziliensis [7] is given as 8. This compound also gave a pEC50 with Leishmania braziliensis [2] of 5.49. Further, in series [9], the CC50 at 48 h was < 10 µM. Also, in the series with Leishmania braziliensis [3], the inhibition of growth at 20 µM lay within 11.5 to 88.5%.
For the compound `COc1cc([N+](=O)[O-])ccc1/C=N/Nc1nnc(Cl)c2ccccc12`, in the series with Leishmania braziliensis [2], the pEC50 is < 4.70. Besides, the inhibition of growth at 20 µM in the series on Leishmania braziliensis [3] was 11.9%.
For `O=[N+]([O-])c1cccc(/C=N/Nc2nnc(Cl)c3ccccc23)c1` the same measures were < 4.70 and 10.6%.
On to `C/C(=N\Nc1nnc(Cl)c2ccccc12)c1cc(Cl)ccc1Cl`, for which the pEC50 in the series with Leishmania braziliensis [2] was < 4.70. Also, the inhibition of growth at 20 µM with Leishmania braziliensis [3] is 20%.
For `Clc1ccc(C=NNc2nnc(Cl)c3ccccc23)cc1`, in the series with Leishmania braziliensis [2], the pEC50 was < 4.70. Moreover, the inhibition of growth at 20 µM in the series with Leishmania braziliensis [3] amounted to 16.8%.
For `C/C(=N\Nc1nnc(Cl)c2ccccc12)c1ccc(Cl)cc1Cl` the same measures were < 4.70 and 37.5%.
Turning to `C/C(=N\Nc1nnc(Cl)c2ccccc12)c1ccc(Br)cc1`, the pEC50 in the series with Leishmania braziliensis [2] is < 4.70. Moreover, the inhibition of growth at 20 µM in the series with Leishmania braziliensis [3] turned out to be 10.6%.
In turn, `CCCCCCCCCCCCCCCCOP(=O)([O-])OCC[N+](C)(C)C` [MILTEFOSINE] gave a pEC50 in the series on Leishmania braziliensis [2] of 4.60 to 4.70. The CC50 at 48 h in series [9] is 125 µM. For the same compound, the result with Leishmania braziliensis [14] was inactive. Further, the inhibition of growth at 20 µM in the series on Leishmania braziliensis [3] was 67.8%. In the series on Leishmania braziliensis [15], the inhibition entry is “inactive”.
In the case of `Clc1cccc(/C=N/Nc2nnc(Cl)c3ccccc23)c1`, the pEC50 in the series on Leishmania braziliensis [2] was < 4.70. For the same compound, the inhibition of growth at 20 µM with Leishmania braziliensis [3] turned out to be 7.03%.
On the same counts, the results for `C/C(=N\Nc1nnc(Cl)c2ccccc12)c1ccc([N+](=O)[O-])cc1` are < 4.70 and 19.1%.
For `Fc1ccc(/C=N/Nc2nnc(Cl)c3ccccc23)cc1` the same measures were < 4.70 and 17.8%.
For `C/C(=N\Nc1nnc(Cl)c2ccccc12)c1ccc(O)cc1` the same measures were < 4.70 and 22.9%.
On to `Clc1nnc(N/N=C/c2cccc(Br)c2)c2ccccc12`, for which the pEC50 with Leishmania braziliensis [2] was < 4.70. In the series on Leishmania braziliensis [3], the inhibition of growth at 20 µM was 5.89%.

Values taken from ChEMBL document CHEMBL3994631, “Design, synthesis, structure-activity relationship and mechanism of action studies of a series of 4-chloro-1-phthalazinyl hydrazones as a potent agent against Leishmania braziliensis” (Eur J Med Chem, 2017).
